Compound activity (PubChem)
Rows were chosen to be rich in hits. Some 4.8% of all compounds tested hit in one or more screens of this group.
Jurkat NFkB inh: inhibitors of the PMA/ionomycin-induced NF-kB reporter in Jurkat cells; PMA/ionomycin-induced NF-kB luciferase reporter, luminescence; hit rate 0.53% among 330,000; inhibition, % at 4 µM; in the data active = inhibition above about 50%
HSF1 activator: increases HSF-1 driven luciferase reporter signal; NIH3T3-HGL HSF-1 luciferase reporter, MG132, 8 h; 100% = twice DMSO control signal; activation, % at 9 µM; hit rate 1.7% among 300,000; AID 504408;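 active = mean replicate activation of at least 50% with a set share of replicates each reaching 50%; inconclusive = only one of those two conditions met; inactive = mean below 50% and too few replicates reaching it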
697 NFkB inh: inhibitors of the PMA/ionomycin-induced NF-kB reporter in 697 B cells. 697 B-cell NF-kB luciferase reporter, 16 h. inhibition, % at 4 µM. hit rate 0.33% among 330,000; in the data active = inhibition above about 35%
GPR7 antag: blocks human GPR7 receptor signaling. GPR7-expressing cells, fluorescence antagonist assay. P48145. AID 1861. hit rate 1.1% among 290,000. inhibition, % at 4.4 µM; in the data active = inhibition above about 16%, passing the limit was not always enough;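 note: cells stimulated with the agonist NPW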
Target sequence (P48145 whole entry, looked up): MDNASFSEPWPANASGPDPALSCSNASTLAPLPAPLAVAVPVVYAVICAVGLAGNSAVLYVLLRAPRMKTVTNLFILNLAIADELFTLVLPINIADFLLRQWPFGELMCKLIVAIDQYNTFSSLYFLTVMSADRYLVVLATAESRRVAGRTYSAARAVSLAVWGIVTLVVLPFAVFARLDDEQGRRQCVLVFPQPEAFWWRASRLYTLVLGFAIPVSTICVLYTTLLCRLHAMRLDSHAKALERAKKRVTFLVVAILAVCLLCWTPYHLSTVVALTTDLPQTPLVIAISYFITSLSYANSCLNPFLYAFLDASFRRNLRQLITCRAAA
T cruzi repl: T. cruzi replication inhibition | AID 1885 | hit rate 1.4% among 300,000 | T. cruzi beta-gal in NIH3T3, luminescence, 90 h | inhibition, % (concentration not given with the values);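 active = mean inhibition across valid replicates above about 55%, limit read from the data; inconclusive = mean below that limit but half or more replicates reach it; inactive = mean below it, under half of replicates reach it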;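 note: signal also drops with host cell toxicity which is not excluded here; higher percent means less beta-gal luminescence so fewer parasites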
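Material: NIH/3T3 host cells with β-galactosidase reporter T. cruzi; Input: 5,000 host fibroblasts per well; Medium: DMEM, 2% fetal bovine serum; Compound: 50 nL DMSO compound solution per well; Schedule: 3 h host attachment, then at least 90 h co-culture; Detection: luminescent β-galactosidase signal after 60 min lysis.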
HSF1 inh: HSF1 inhibition; NIH3T3-HGL HSE-luciferase, MG132-induced, luminescence 8 h; hits give low values; activity change, negative = inhibition, % at 7.5 µM (by protocol); hit rate 0.77% among 300,000;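 active = more than half of replicate wells show activity change below -50%, luminescence cut by over half; inconclusive = some wells, but at most half, below -50%; inactive = no replicate well below -50%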;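 note: luciferase reports HSF-1 transcriptional activity via heat shock element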
A number is an active result; – = inactive; ? = inconclusive; · = no result shown.

SMILES	Jurkat NFkB inh	HSF1 activator	697 NFkB inh	GPR7 antag	T cruzi repl	HSF1 inh
Cc1ccc(S(=O)(=O)N(C)C)cc1NC(=S)N(C)C1CCN(C)CC1	–	55	–	–	–	–
Nn1c(SCc2ccc(F)cc2)nnc1-c1cccnc1	–	62.1	–	–	–	–
CCc1cc2c(-c3ccccc3)cc(=O)oc2cc1OCC(=O)NCC1CCC(C(=O)O)CC1 (stereo not given)	–	–	–	–	–	–
Cc1ccc(C(C)C)cc1OCC(=O)NNC(=O)Nc1ccccc1	–	–	–	–	–	–
CNC(=O)C1CC(=O)N(c2ccc(OCC(=O)N3CCCC3)cc2)C1 (stereo not given)	–	54	–	–	–	–
CCOc1cccc(-c2c(C(=O)N/N=C/c3ccc(C)s3)nnn2-c2nonc2N)c1	–	–	–	–	–	–
Clc1ccc(-c2nsc(N3CCOCC3)n2)c(Cl)c1	–	62.1	–	–	–	–
COc1ccc(-c2nn(-c3ccccc3)cc2/C=C(/C#N)C(N)=O)cc1[N+](=O)[O-]	–	–	–	–	–	–
CC(C)[C@H](NC(=O)N1c2ccccc2NC(=O)[C@@H]1C(C)C)C(=O)N[C@@H](Cc1c[nH]c2ccccc12)C(=O)O	–	–	–	–	–	–
N#CC1=C(N)OC2=C(C(=O)CCC2)C1c1cc2c(cc1Cl)OCO2 (stereo not given)	–	–	–	–	–	–
O=[N+]([O-])c1nn(-c2ccccc2)n(O)c1=NCCc1ccccc1	–	–	–	–	58	–
C/C(CC(=O)Nc1ccc(N(C)C)cc1)=N\NC(=O)c1ccc(Cl)cc1	–	83.2	–	–	–	–
Cc1nc2scc(-c3ccc(Cl)cc3)c2c(=O)n1N	–	94	–	–	–	–
Cc1ccc2nc(N(CCN(C)C)C(=O)c3ccc4ccccc4c3)sc2c1	–	–	–	–	–	–
COCCCN1C(=O)c2[nH]nc(-c3ccccc3O)c2C1c1cccc(Cl)c1 (stereo not given)	–	71	–	–	–	–
CCS(=O)(=O)c1ccc2oc(=O)c(/C=C(\O)c3ccc(Cl)cc3)nc2c1	–	–	–	–	–	–
COc1ccc2c(c1)SCC/C2=C\CN1C(=O)CCC1=O	–	–	–	–	–	–
CCOC(=O)c1c(NC(=O)COc2ccccc2C#N)sc2c1CC(C)(C)NC2(C)C	–	–	–	–	–	-53
COc1ccc(C(=O)N[C@H](C(=O)NCCc2ccc3c(c2)OCCO3)C(C)C)cc1	–	·	–	·	·	·
Cc1ccc(Cl)cc1C1=CC(=O)C[C@H](c2ccc(F)cc2)C1	–	·	–	·	·	·
COc1ccc(-n2nc([N+](=O)[O-])c(=NCCc3ccccc3)n2O)cc1	–	–	–	–	–	–
CC(O)C(NS(=O)(=O)c1ccc(Cl)cc1)C(=O)OCC(=O)Nc1cccnc1Cl (stereo not given)	–	–	–	25	–	–
COc1cc(CN(C)CCc2ccccc2)ccc1OCc1ccccc1	–	–	–	–	63	–
CCN(CC)C(=O)COC(=O)c1ccc(C)c(NC(=O)c2ccco2)c1	–	–	–	–	–	-59.2
O=C(CCN1CCOCC1)c1ccc2c(c1)OCCO2	–	–	–	–	–	–
SMILES	Jurkat NFkB inh	HSF1 activator	697 NFkB inh	GPR7 antag	T cruzi repl	HSF1 inh
CCN(CC)c1ccc(/C=C2/SC(=O)N(C(C)C)C2=O)o1	·	209	·	–	–	–
C[C@@H](C(=O)Nc1ccc2c(c1)OCCO2)n1c(=O)[nH]c2ccccc2c1=O	–	–	–	–	–	-77
COc1ccc(NC(=O)C/C(C)=N/NC(=O)c2cnccn2)cc1	–	–	–	–	–	–
CCN(CC)C(=O)CN(Cc1ccccc1)S(=O)(=O)c1ccc(F)cc1	–	–	–	–	–	–
CC(=O)c1ccc(NC(=O)C(C)n2c3ccccc3c3nc(=O)cc(C)n32)cc1 (stereo not given)	–	–	–	–	–	–
Cc1ccc(S(=O)(=O)N2CC(C)N(C(=O)N3CCOCC3)C2)cc1 (stereo not given)	–	–	–	–	–	–
CCOC(=O)N1CCN(c2cc(=O)n(-c3cccc(C)c3)c(=O)[nH]2)CC1	–	–	–	–	–	–
O=C(Cc1ccc(-c2ccccc2)cc1)NCc1cccnc1	–	–	–	–	–	–
Cc1ccc(NC(=O)c2ccc([N+](=O)[O-])cc2Cl)nc1	–	52	–	–	–	–
COc1cc(CNC(C)(C)CO)cc(Br)c1OCc1ccc(Cl)cc1	–	–	–	37.1	–	–
NC(N)=NS(=O)(=O)c1ccc(NC(=S)NC(=O)c2sc3ccccc3c2Cl)cc1	–	·	–	–	–	·
CC(=O)NC(c1ccccc1)c1cc(Cl)c2cccnc2c1O (stereo not given)	–	–	–	–	?	-83
O=C(NC1CCN(C(=O)N2c3ccccc3Sc3ccccc32)CC1)c1ccccc1Cl	–	–	–	–	–	–
CCc1nccn1C(=O)c1cnn2c(C(F)F)cc(-c3ccccc3)nc12	–	–	–	–	–	-88
CCn1c(SCc2cccc(F)c2)nnc1-c1cccnc1	–	–	–	18.6	–	–
O=C(C1=C[C@H](c2ccc(C(F)(F)F)cc2)C[C@H](OCc2ccc(CO)cc2)O1)N1CCN(Cc2ccc3c(c2)OCO3)CC1	–	–	–	–	65.2	–
O=C(c1ccc([N+](=O)[O-])s1)N1CCN(c2cccc(Cl)c2)CC1	–	–	–	–	–	-52
C/C=C1\COC(C(=O)NCc2ccncc2)(C(F)(F)F)C=C1C=C1CCCCC1 (stereo not given)	–	63	–	·	–	–
NC(=O)CSc1nnc2n(-c3ccccc3)c(=O)c3c4c(sc3n12)CCCCC4	–	–	–	–	–	–
CN1CCN(Cc2cc(COCc3ccccc3)c3cccnc3c2O)CC1	–	–	–	–	77.2	–
CCC(C)NC(=O)[C@@H]1CSC2c3ccccc3C(=O)N21 (stereo not given in full)	–	–	–	–	–	–
O=C(Cn1c(=O)n(-c2ccc(F)cc2)c(=O)c2sccc21)NC1CCCCC1	–	–	–	–	–	–
COc1ccccc1C(=O)Nc1ccc2c(c1)CN(Cc1cnc(C)s1)CC2	–	–	–	–	–	–
O=C(CC1C[C@H](C(=O)N2CCOCC2)[C@@]2(CCC3CCCC3)c3[nH]c4ccccc4c3CCN2C1=O)NCc1ccco1 (stereo not given in full)	–	·	–	·	·	·
COc1cccc(CN(C)CC(=O)NCc2ccc(F)cc2)c1OC	–	–	–	–	–	–
O=C(NC(=S)N1CCN(c2ccc([N+](=O)[O-])cc2Cl)CC1)c1ccco1	–	55	–	–	–	–
Cc1nn(C(C)C)c(C)c1CN1CCCC(C(=O)c2cccc(OC(C)C)c2)C1 (stereo not given)	–	–	–	–	–	–
CC(C(=O)OCC(=O)Nc1ccc(S(=O)(=O)N2CCCCC2)cc1)N1C(=O)c2ccccc2C1=O (stereo not given)	–	–	–	–	–	–
COc1cc(Cl)c(C)cc1NC(=O)COC(=O)C(NS(=O)(=O)c1ccc(Cl)cc1)C(C)O (stereo not given)	–	?	–	–	–	–
